# Compound activity: PubChem BioAssay, several laboratories
# PKA-R2B activ: activates the human PKA-R2B holoenzyme complex. P22694+P31323. PKA-R2B holoenzyme dissociation, Cy5-IP20 fluorescence polarization; R2B truncated from residue 108, S112A mutant; 0% DMSO only, 100% 113 µM cGMP. activation, % at 11.4 µM. 340,000 tested, 0.079% active. AID 504700;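 active means activation above a cutoff set at the mean over all compounds plus 3 SD, cut at about 18% in these data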;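 further: higher means more holoenzyme dissociation and a rise in polarization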
# SR-BI DiI inh: blocks mouse SR-BI lipid uptake from DiI-HDL; Q61009; ldlA[mSR-BI] CHO cells, DiI-HDL uptake fluorescence, 3 h; inhibition, % at 12.5 µM; 320,000 tested, 0.96% active; AID 488896;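 active means mean replicate inhibition of at least 70% and a set share of replicates each scoring 70 or more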;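 further: 0% = median of neutral control wells and 100% = median of positive control wells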
# Target sequence (Q61009 whole entry, looked up): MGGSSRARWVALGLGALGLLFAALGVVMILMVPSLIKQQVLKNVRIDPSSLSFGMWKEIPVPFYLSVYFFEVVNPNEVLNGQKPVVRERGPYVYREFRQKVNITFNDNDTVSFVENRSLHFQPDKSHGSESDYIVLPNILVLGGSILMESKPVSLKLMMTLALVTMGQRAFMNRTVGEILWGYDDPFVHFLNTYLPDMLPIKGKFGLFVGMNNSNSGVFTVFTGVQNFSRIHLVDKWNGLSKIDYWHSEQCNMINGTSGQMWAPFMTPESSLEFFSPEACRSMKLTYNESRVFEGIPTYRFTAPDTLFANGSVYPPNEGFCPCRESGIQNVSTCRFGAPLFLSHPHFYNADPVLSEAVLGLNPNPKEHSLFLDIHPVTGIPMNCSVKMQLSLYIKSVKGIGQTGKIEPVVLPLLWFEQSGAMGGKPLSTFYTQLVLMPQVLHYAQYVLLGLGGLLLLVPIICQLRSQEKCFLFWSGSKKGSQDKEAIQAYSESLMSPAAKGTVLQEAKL
# SR-BI uptake up: SR-BI HDL lipid transfer activation | 320,000 tested, 0.096% active | AID 504775 | activation, % at 12.5 µM | CHO ldlA[mSR-BI] cells, DiI-HDL uptake fluorescence, 3 h; 100 = double the neutral-control signal;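 active means mean replicate activation of at least 60% and every replicate at or above 60%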;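 further: 0% = median plate neutral-control signal and 100% = twice that signal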
#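 system = CHO ldlA[mSR-BI] cells, LDL receptor-null, SR-BI overexpressing | medium = Ham's F12 with 0.5% BSA, HEPES 25 mM, pH 7.4 | probe or stimulus = DiI-HDL 10 µg/mL | compound dosing = single-point compound dose | incubation = compound exposure 3 h, 37 °C | technique = DiI fluorescence, bottom read | read-out = cell-associated DiI fluorescence as measure of HDL uptake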
# PKA-R1A act: activators of PKA-R1A complex | 340,000 tested, 0.083% active | activation, % at 11.4 µM | AID 504707 | PKA-R1A dissociation, Cy5-IP20 fluorescence polarization; scaled: DMSO 0%, 113 µM cGMP 100% | P00514+P68181;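 active means percent activation above the mean of all tested compounds plus 3 SD, cut at about 19% in these data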;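 further: higher means more PKAc released from R1A so a rise in polarization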
# Vif imaging: blocks HIV Vif function; HEK293T cells, Vif self-association by quenched fluorescence, imaging, 24 h; inhibition, % at 7.49 µM; 340,000 tested, 0.35% active; in the data active means inhibition above about 50%, passing the limit was not always enough
# Active calls of the source: *; / = no result given; + = active, no number. This is a sample that favours compounds with a hit; in the whole collection about 1.4% have one here.
SMILES,PKA-R2B activ,SR-BI DiI inh,SR-BI uptake up,PKA-R1A act,Vif imaging
C=CCNc1sc(C(=O)c2ccc(Br)s2)c(N)c1C#N,-7,16,-16,9,111*
CCn1cc(C(=O)NCCc2ccccc2)c(=O)c2cc(S(=O)(=O)N3CCCC3)ccc21,-6,73*,-73,-5,-10
O=c1cc2oc3cc(O)c(O)cc3c(-c3ccccc3[N+](=O)[O-])c-2cc1O,-2,90*,-90,0,5
O=C1CCN(Cc2ccc(O)cc2)CCN1[C@H](CO)Cc1ccccc1,13,9,-9,-2,54*
Cc1cc(/C=N/n2c(COc3ccccc3)nc3ccccc3c2=O)c(O)c([N+](=O)[O-])c1,2,130*,-130,1,2
O=C(COC(=O)COc1ccccc1)NCCC1=CCCCC1,4,-73,73*,-8,4
CCOc1ccccc1NCc1cc(=O)oc2cc(C)c(O)cc12,7,74*,-74,4,3
C/C(=N\OCC(=O)Nn1c(=O)[nH]c2ccccc2c1=O)c1ccccc1,-1,-1,1,-7,3
CCCCOc1ccccc1NC(=O)CC1SC(=NCC)N(CC)C1=O (centres undefined),-5,84*,-84,-4,-11
COc1cc(-c2cnc3c(NC=O)cc(-c4ccccc4)cn23)cc(OC)c1OC,/,/,/,/,74*
Cc1nc(NC(=O)/C=C/c2ccco2)sc1C,-13,8,-8,-8,-3
Cc1nnc(-c2cnn(C)c2N)n1CCCN(C)C,0,0,0,-4,-5
COCCOC(=O)c1[nH]c2c(c1C)C(=O)CC(c1cccs1)C2 (centres undefined),-7,/,/,-7,-7
CCOc1ccc(CC(=O)Nc2ccc(NC(=O)c3ccco3)cc2)cc1OCC,6,41,-41,-8,10
O=C1CC(SC(=Nc2ccccc2)Nc2ccccc2)C(=O)N1c1cccc(Cl)c1 (centres undefined),3,78*,-78,7,-4
Cc1onc(-c2ccccc2)c1C(=O)NC(=S)NNC(=O)c1ccc(O)cc1O,1,85*,-85,-18,-25
CC(=O)N1c2c(cc(Br)cc2S(=O)(=O)N2CCCCC2)CC1C (centres undefined),6,-16,16,-5,-4
Cc1cc(N2CCN(Cc3ccccc3)CC2)n2nc(C)c(-c3ccccc3)c2n1,-3,21,-21,-7,15
O=C(NN=Cc1cc(Cl)ccc1[N+](=O)[O-])c1cccc2ccccc12,-13,40,-40,0,2
COc1ccc(C(=O)c2ccc(N3CCOCC3)c([N+](=O)[O-])c2)cc1,-6,80*,-80,-6,1
O=C(N1CCN(S(=O)(=O)c2ccc(Cl)cc2)CC1)n1ccnc1,7,-65,65*,-3,0
CCN(CC(=O)Nc1c(F)cccc1F)C(=O)c1cccc(-n2cccc2)c1,-3,-22,22,-14,74*
Cc1ccn2c(CC(C)(C)C)c(-c3ccc(F)cc3)nc2c1,-3,/,/,-16,-2
CC(=O)Oc1ccc(Cn2c(C)c(C(=O)NCc3ccc4c(c3)OCCO4)sc2=O)cc1,/,/,/,/,0
CCOC(=O)C(=N/O)/C(C)=N/NC(=O)C(=O)Nc1cc(Cl)ccc1Cl,6,81*,-81,-5,-5
SMILES,PKA-R2B activ,SR-BI DiI inh,SR-BI uptake up,PKA-R1A act,Vif imaging
COc1ncnc2c1ncn2CCCN1CCN(c2ccccn2)CC1,-1,/,/,-1,4
COc1cc(/C=C2/C(=N)N3C=CSC3=NC2=O)ccc1OCCOc1ccc(NC(C)=O)cc1,-5,14,-14,-2,61*
COC(CNC(=O)c1ccc2nc(-c3ccccc3)c(-c3ccccc3)nc2c1)OC,10,80*,-80,-9,0
O=C(CCCCl)Oc1ccc2cc(-c3ccc4ccccc4n3)c(=O)oc2c1,8,-23,23,7,-1
COc1ccc(NS(=O)(=O)c2cccc(C(=O)N/N=C/c3cn(-c4ccccc4)nc3-c3ccccc3)c2)cc1,-9,96*,-96,8,-3
CCOC(=O)c1cc(-c2ccccc2)sc1NC(=O)COC(=O)c1cccc(S(N)(=O)=O)c1,-8,17,-17,-9,55*
CCOc1cc(/C=C/c2ccc3cccc([N+](=O)[O-])c3n2)ccc1OCC(=O)N(C)C,5,83*,-83,-1,-1
O=C(CN1C(=O)COc2ccc(S(=O)(=O)N3CCCCC3)cc21)NCc1ccccc1Cl,-8,-20,/,-5,-2
CN(C)c1nc(SCCOC(=O)c2ccccc2)nc(N(C)C)n1,6,-3,3,11,-17
CNC(=O)c1ccccc1Sc1cccc2cccc(C(=O)O)c12,10,3,-3,9,-9
CCN(C(=O)[C@@H]1CCCN1C(=O)c1cccs1)c1nc2cc(Cl)ccc2s1,-3,78*,-78,-10,0
CCOc1cc(C=NN=C2c3ccccc3-c3ccccc32)ccc1O,0,76*,-76,-3,1
COc1cc2c(cc1NC(=O)Cc1ccc(C)cc1)oc1ccccc12,-3,72*,-72,-4,2
COc1cc(Nc2nc3ccccc3n3nnnc23)cc(OC)c1OC,-4,4,-4,-2,50*
COc1cc(C2C3=C(COC3=O)Oc3cc4c(cc32)OCO4)cc(OC)c1O (centres undefined),-1,-3,3,-2,60*
O=C(NCc1cccc(C(F)(F)F)c1)c1cccc2c1C(=O)c1ccc(N3CCC(Cc4ccccc4)CC3)cc1S2(=O)=O,6,34,-34,-1,122*
COc1ccc2sc(-c3ccc(SC)cc3)c(C#CC(C)(C)O)c2c1,-5,64,-64,-8,1
CCOC(=O)c1sc2ccccc2c1OC(=O)c1ccccc1OC,-9,7,-7,-8,18
Cc1nc2ccc(C(=O)Nc3cccc([N+](=O)[O-])c3)cc2s1,6,74*,-74,-7,-22
CCC(C)n1ncn(-c2ccc(N3CCN(c4ccc(O)cc4)CC3)cc2)c1=O (centres undefined),-6,21,-21,-2,4
COC(=O)c1ccccc1CSc1nsc(/C=C/N(C)C)c1C#N,-8,101*,-101,-12,-2
COc1ccc2nc3n(c(=O)c2c1)-c1ncccc1C(=O)NC3Cc1ccccc1 (centres undefined),3,/,/,0,8
C#CCOCCOCCOCCNc1nc(N2CCN(C(=O)CCCCCCCCCCNC(=O)[C@H]([C@@H](C)CC)n3cc(CCCCCN)nn3)CC2)nc(N2CCN(C(=O)CCCCCCCCCCNC(=O)[C@H]([C@@H](C)CC)n3cc(CCCCN=C(N)N)nn3)CC2)n1,7,40,-40,0,+
O=C1c2cccc3c([N+](=O)[O-])ccc(c23)C(=O)N1c1ccccn1,-8,-14,14,-5,113*
